Measured values: ChEMBL document CHEMBL4130608, “Isolation, Derivative Synthesis, and Structure-Activity Relationships of Antiparasitic Bromopyrrole Alkaloids from the Marine Sponge Tedania brasiliensis” (J Nat Prod, 2018)
Converted amounts (≈) assume the structure as drawn. The source made the active and inactive calls. The calls are words filed in the database; no cut-off is given here.

Columns and labels:
[1] = test system: Plasmodium falciparum; assay: Antiplasmodial activity against chloroquine/cycloguanil/pyrimethamine-resistant blood stage Plasmodium falciparum K1 by SYBR green 1 staining based fluorescence assay; assay type: functional, organism-based
Procedure, shortened: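 Freshly sorbitol-synchronized ring stages were exposed in triplicate to a concentration series, solubilized in 0.05% DMSO (v/v), alongside sample-free cultures. Cells were lysed for 30 min in 20 mM Tris pH 7.5, 5 mM EDTA, 0.008% saponin and 0.08% Triton X-100 with SYBR green I (1:20000). IC50 was obtained by curve fitting against untreated growth.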

[2] = test system: Plasmodium falciparum; assay: Antiplasmodial activity against drug-sensitive blood stage Plasmodium falciparum 3D7 by SYBR green 1 staining based fluorescence assay; assay type: functional, organism-based
Procedure, shortened: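 Sorbitol-synchronized ring-stage 3D7 exposed to a range of concentrations (samples in 0.05% DMSO), in triplicate. Then lysed with Tris/EDTA/saponin/Triton buffer containing SYBR Green I (1:20000) for 30 min. IC50 from curve fitting against untreated growth.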

[3] = test system: Plasmodium falciparum; assay: Antiplasmodial activity against chloroquine/pyrimethamine-resistant Plasmodium falciparum K1 assessed as reduction in [3H]hypoxanthine incorporation pretreated for 48 hrs followed by [3H]hypoxanthine addition measured after 24 hrs by liquid scintillation counting method; assay type: functional, organism-based
[4] = test system: Leishmania infantum; assay: Antileishmanial activity against Leishmania infantum MHOM/BR/1972/LD promastigotes after 24 hrs by MTT assay; assay type: functional, organism-based
Procedure, shortened: (§1)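 Promastigotes (L. amazonensis, L. infantum; 26 °C, M199 with 20% heat-inactivated FBS, hemin, adenine, L-glutamine, plus 5% human urine for L. infantum) or T. cruzi Y epimastigotes (LIT with hemin, 10% FCS, 28 °C). Exposed to a series of concentrations for 24 h. Viability read by MTT. EC50 from sigmoidal fit of concentration–response. Triplicates, repeated two or three times.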

[5] = Selectivity index, ratio of MDL50 for human HepG2 cells to IC50 for drug-sensitive blood stage Plasmodium falciparum 3D7; assay type: toxicity; conditions: HepG2 cells versus blood stage Plasmodium falciparum 3D7, read-out: Selectivity Index
[6] = test system: Leishmania amazonensis; assay: Antileishmanial activity against Leishmania amazonensis amastigotes infected in BALB/c mouse BMDM assessed as reduction in intracellular amastigotes at 100 uM after 24 hrs by microscopic analysis relative to control; assay type: functional; parameters: scale not given: the % may be the effect or the level left
Procedure, shortened: (§2)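 BALB/c bone marrow macrophages infected with stationary-phase L. amazonensis promastigotes (MOI 10) for 1 h, then washed and held 24 h at 33 °C, 5% CO2. Treated with 6.125, 25, 50 or 100 μM for 24 h at 33 °C. Cells MeOH-fixed and stained. Amastigotes counted in 300 cells per coverslip on triplicate coverslips. Expressed as % reduction versus untreated infected cells. Two independent experiments.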

[7] = test system: BMDM; assay: Cytotoxicity against BALB/c mouse BMDM after 24 hrs by MTT assay; assay type: cell-based
Procedure, shortened: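 Differentiated BALB/c female mouse bone marrow macrophages incubated at 37 °C with increasing concentrations for 24 h. Viability read by MTT and CC50 calculated.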

[8] = test system: Leishmania amazonensis; assay: Antileishmanial activity against Leishmania amazonensis amastigotes infected in BALB/c mouse BMDM assessed as reduction in intracellular amastigotes after 24 hrs by microscopic analysis; assay type: functional, organism-based; procedure, shortened: as §2
[9] = test system: Trypanosoma cruzi; assay: Antitrypanosomal activity against Trypanosoma cruzi Y epimastigotes after 24 hrs by MTT assay; assay type: functional, organism-based; procedure, shortened: as §1
[10] = test system: Leishmania amazonensis; assay: Antileishmanial activity against Leishmania amazonensis amastigotes infected in BALB/c mouse BMDM assessed as reduction in intracellular amastigotes at 6.125 uM after 24 hrs by microscopic analysis relative to control; assay type: functional; parameters: scale not given: the % may be the effect or the level left; procedure, shortened: as §2
[11] = Cytotoxicity against human HepG2 cells after 24 hrs by MTT assay; assay type: cell-based; conditions: read-out: MDL50
Procedure, shortened: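 HepG2 cells grown in RPMI-1640 with 10% FBS, seeded at 5 × 10^3 cells/well and allowed to adhere for 18 h. Exposed to 1,000–1 μg/mL for 24 h at 37 °C, 5% CO2. MTT (5 mg/mL stock) added for 3 h, formazan dissolved in DMSO, absorbance read at 570 and 630 nm. Viability expressed as % of untreated control after background subtraction.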

[12] = test system: Leishmania amazonensis; assay: Antileishmanial activity against Leishmania amazonensis amastigotes infected in BALB/c mouse BMDM assessed as reduction in intracellular amastigotes at 25 uM after 24 hrs by microscopic analysis relative to control; assay type: functional; parameters: scale not given: the % may be the effect or the level left; procedure, shortened: as §2
[13] = test system: Leishmania amazonensis; assay: Antileishmanial activity against Leishmania amazonensis amastigotes infected in BALB/c mouse BMDM assessed as reduction in intracellular amastigotes at 50 uM after 24 hrs by microscopic analysis relative to control; assay type: functional; parameters: scale not given: the % may be the effect or the level left; procedure, shortened: as §2
[14] = test system: Leishmania amazonensis; assay: Antileishmanial activity against Leishmania amazonensis MHOM/BR/1973/M2269 promastigotes after 24 hrs by MTT assay; assay type: functional, organism-based; conditions: MHOM/BR/1973/M2269, 24 h; procedure, shortened: as §1
[15] = test system: Leishmania donovani; assay: Antileishmanial activity against Leishmania donovani MHOM/ET/67/L82 amastigote forms after 72 hrs by alamar blue staining based fluorescence assay; assay type: functional, organism-based; conditions: MHOM/ET/67/L82, 72 h
[16] = test system: Trypanosoma brucei rhodesiense; assay: Antitrypanosomal activity against Trypanosoma brucei rhodesiense STIB 900 bloodstream forms after 72 hrs by alamar blue staining based fluorescence assay; assay type: functional, organism-based; conditions: STIB 900, 72 h
[17] = test system: Plasmodium falciparum; assay: Antiplasmodial activity against chloroquine/cycloguanil/pyrimethamine-resistant blood stage Plasmodium falciparum K1 assessed as morphological changes at 10 times IC50 after 8 to 16 hrs by microscopic analysis; assay type: functional, organism-based
Procedure, shortened: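 Highly synchronized blood-stage parasites were kept under continuous treatment, with a DMSO-treated control. Morphology was examined by microscopy at 0, 8, 16 and 32 h post-synchronization. Images are representative of three independent experiments.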

[18] = test system: Plasmodium falciparum; assay: Synergistic antiplasmodial activity against drug-sensitive blood stage Plasmodium falciparum 3D7 in presence of artesunate; assay type: functional
Procedure, shortened: (§3)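 Each drug's stock was made in complete medium so that the final concentration approximates its IC50 after 3–4 twofold dilutions. Stocks were mixed v/v at ratios ranging from 0:5 to 5:0 and serially diluted two-fold to seven concentrations. FIC50 was computed for each drug and summed as ΣFIC50.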

[19] = test system: HepG2; assay: Cytotoxicity against human HepG2 cells assessed as morphological changes at 10 uM by microscopic method; assay type: cell-based; conditions: hepg2, 10 µM
Procedure, shortened: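 HepG2 cells treated at 10 μM for 24 h. Microscopic morphology compared with untreated cells.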

[20] = test system: Plasmodium falciparum; assay: Antiplasmodial activity against drug-sensitive blood stage Plasmodium falciparum 3D7 ring forms assessed as morphological changes at 10 times IC50 after 8 to 16 hrs by microscopic analysis; assay type: functional, organism-based
Procedure, shortened: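 Morphology examined by microscopy at 0, 8, 16 and 32 h post-synchronization. Three independent experiments.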

[21] = test system: Plasmodium falciparum; assay: Synergistic antiplasmodial activity against chloroquine/cycloguanil/pyrimethamine-resistant blood stage Plasmodium falciparum K1 in presence of artesunate; assay type: functional; procedure, shortened: as §3

Row | SMILES | IC50 [2] [µM] | EC50 [9] [µM] | EC50 [4] [µM] | EC50 [14] [µM] | also measured
1 | CC1(C)N=C(N)N=C(N)N1c1ccc(Cl)cc1 [CYCLOGUANIL] | 0.01 |  |  |  | IC50 [1]: 0.54 µM
2 | NC1NC(=O)/C(=C2/CCNC(=O)c3[nH]cc(Br)c32)N1 (stereo not given) [SPONGIACIDIN B] |  |  |  |  | IC50 [3]: 1.09 µg/mL (≈ 3.34 µM)
3 | NC1=N/C(=C\CCNC(=O)c2cc(Br)c[nH]2)C(=O)N1 |  |  |  |  | IC50 [3]: 1.34 µg/mL (≈ 4.11 µM)
4 | Cc1ccc(C(=O)NCCCCNCCCNC(=O)c2ccc(C)o2)o1 | > 10 | > 100 | > 100 | > 100 | 
5 | O=C(NCCCCNCCCNC(=O)c1nc2ccccc2[nH]1)c1nc2ccccc2[nH]1 | > 10 | > 100 | > 100 | > 100 | 
6 | O=C(O)CC1CNC(=O)c2cc(Br)c(Br)n21 (stereo not given) |  |  |  |  | IC50 [15]: 3.85 µg/mL (≈ 10.9 µM); IC50 [16]: 1.53 µg/mL (≈ 4.35 µM)
7 | NC[C@H]1[C@@H]2CN3C(=O)c4cc(Br)c(Br)n4[C@H]4NC(N)=N[C@]43[C@H]2[C@@]2(N=C(N)N[C@@H]2O)[C@@H]1Cl |  |  |  |  | IC50 [15]: 1.48 µg/mL (≈ 2.56 µM); IC50 [16]: 0.46 µg/mL (≈ 0.796 µM); IC50 [3]: 1.48 µg/mL (≈ 2.56 µM)
8 | O=C(NCCCNCCCCNCCCNC(=O)c1cc(Br)c(Br)[nH]1)c1cc(Br)c(Br)[nH]1 | 2 | > 100 | 18 to 19 | 44 | selectivity ratio [5]: 52; Activity [6]: 81.2%; CC50 [7]: > 100 µM; Activity [8]: Dose-dependent effect; Activity [10]: 27.3%; CC50 at 24 h [11]: 99 µM; Activity [12]: 45.4%; Activity [13]: 51%
9 | O=C(NCCCCNCCCNC(=O)c1cccc(Cl)n1)c1cccc(Cl)n1 | > 10 | > 100 | > 100 | > 100 | 
10 | O=C(NCCCCNCCCNC(=O)c1cc(Br)c(Br)[nH]1)c1cc(Br)c(Br)[nH]1 | 1 | > 100 | > 100 | > 100 | Activity [17]: Active; selectivity ratio [5]: 15; IC50 [1]: 1.1 µM; fractional inhibitory concentration index (FICI) [18]: 1; Activity [19]: Non-Toxic; CC50 at 24 h [11]: 16 µM; Activity [20]: Active; fractional inhibitory concentration index (FICI) [21]: 1
11 | Cc1ccc(C(=O)NCCCCNCCCNC(=O)c2ccc(C)s2)s1 | > 10 | > 100 | > 100 | > 100 | 
12 | Cc1cccc(C(=O)NCCCCNCCCNC(=O)c2cccc(C)n2)n1 | > 10 | > 100 | > 100 | > 100 | 

Further lines, with some results ahead:

Row | IC50 [2] [µM] | EC50 [9] [µM] | SMILES | EC50 [4] [µM] | EC50 [14] [µM] | also measured
13 | 3 | > 100 | O=C(NCCCCNCCCNC(=O)c1cc(Br)c(Br)o1)c1cc(Br)c(Br)o1 | 23 | 18 | selectivity ratio [5]: ≥ 125; Activity [6]: 77.4%; CC50 [7]: 82 µM; Activity [8]: Dose-dependent effect; Activity [10]: 55.6%; CC50 at 24 h [11]: ≥ 400 µM; Activity [12]: 35%; Activity [13]: 60%
14 | > 10 | > 50 | O=C(NCCCCCNC(=O)c1ccc[nH]1)c1ccc[nH]1 | > 100 | > 100 | 
15 | > 10 | > 100 | O=C(NCCCCNCCCNC(=O)c1cc2ccccc2[nH]1)c1cc2ccccc2[nH]1 | > 100 | > 100 | 
16 | > 10 | > 100 | O=C(NCCCCNCCCNC(=O)c1ccc[nH]1)c1ccc[nH]1 | > 100 | > 100 | 
17 | > 10 | 7 | O=C(NCCCCCNC(=O)c1cc(Br)c(Br)[nH]1)c1cc(Br)c(Br)[nH]1 | 24 | 19 | CC50 [7]: 52 µM
18 | > 10 | 24 | O=C(NCCSCCNC(=O)c1cc(Br)c(Br)[nH]1)c1cc(Br)c(Br)[nH]1 | 24 | 43 | CC50 [7]: 66 µM
19 | 4 | > 100 | CN(CCCCNC(=O)c1cc(Br)c(Br)[nH]1)CCCNC(=O)c1cc(Br)c(Br)[nH]1 | > 100 | > 100 | selectivity ratio [5]: 35; CC50 at 24 h [11]: 160 µM
20 | 7 | > 100 | O=C(NCCCCNCCCNC(=O)c1cc(Br)c[nH]1)c1cc(Br)c[nH]1 | > 100 | > 100 | selectivity ratio [5]: ≥ 54; CC50 at 24 h [11]: ≥ 400 µM
21 | 2 | > 100 | O=C(NCCCCCCNCCCCCCNC(=O)c1cc(Br)c(Br)[nH]1)c1cc(Br)c(Br)[nH]1 | > 100 | > 100 | selectivity ratio [5]: 101; CC50 at 24 h [11]: 263 µM
22 | > 10 | > 100 | O=C(NCCCCNCCCNC(=O)c1ccc(Br)s1)c1ccc(Br)s1 | 20 | 76 | Activity [6]: 79.5%; CC50 [7]: > 100 µM; Activity [8]: Dose-dependent effect; Activity [10]: 46.4%; Activity [12]: 41.5%; Activity [13]: 58.8%
23 | > 10 | > 100 | O=C(NCCCCNCCCNC(=O)c1cc(Cl)c(Cl)[nH]1)c1cc(Cl)c(Cl)[nH]1 | > 100 | > 100 | 
24 | > 10 | > 100 | CC(=O)N(CCCCNC(=O)c1cc(Br)c(Br)[nH]1)CCCNC(=O)c1cc(Br)c(Br)[nH]1 | > 100 | > 100 | 
25 | > 10 | > 50 | [N-]=[N+]=NCC(=O)N(CCCCNC(=O)c1cc(Br)c(Br)[nH]1)CCCNC(=O)c1cc(Br)c(Br)[nH]1 | > 100 | > 100 | 
26 | > 10 | > 100 | O=C(NCCCCCCCCNC(=O)c1cc(Br)c(Br)[nH]1)c1cc(Br)c(Br)[nH]1 | > 100 | > 100 | 
27 | > 10 | > 100 | O=C(NCCCCNCCCNC(=O)c1ccc(F)[nH]1)c1ccc(F)[nH]1 | > 100 | > 100 | 
